TAAR1 agonist – human TAAR1 agonists, primary screen, Fluo-8 calcium fluorescence, CHO RD-HGA16 cells; vehicle wells 0%, saturating PEA agonist 100%; activation, % at 3 µM; 0.99% of 360,000 active; AID 624467, 2012;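 active = activation above the mean activation of all test compounds in the run plus 3 SD, cut at about 38% in these data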
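Assay system – CHO-derived RD-HGA16 cells with stable Gα16 and human TAAR1 · Compound dosing – one-point dosing at 3 µM (nominal) · Incubation – 17-24 h seeding, 75 min 37 °C dye, 30 min RT · Measured by – kinetic Fluo-8 calcium fluorescence · Control set – DMSO vehicle as 0%, PEA at EC100 as 100% · Repeats – single well for each compound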
OX1R antag-1 – antagonists of human orexin 1 receptor (OX1R); AID 485270, 2010; inhibition, % at 6.6 µM; 1.8% of 330,000 active; OX1R-expressing cells, FRET antagonist read-out; in the data active = inhibition mostly above about 38%, no sharp cut-off; inactive = mostly below about 40%;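 note: 0% = agonist challenge alone and 100% = reference antagonist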
OX1R antag-2 – OX1R (HCRTR1) antagonists, primary screen, fluorescence, CHO/OX1R cells, Fluo-8 calcium, orexin A; AID 434989, 2010; inhibition, % at 5 µM; Fluo-8 calcium fluorescence; 0.43% of 330,000 active; Orexin/Hypocretin receptor type 1 (Homo sapiens), O43613;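 active = inhibition above its plate's threshold, mean inhibition of all tested compounds on the plate plus 3 SD, cut at about 37% in these data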;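 note: 0% = orexin A challenge wells and 100% = SB-334867-A antagonist wells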
TAAR1 antagonist – human TAAR1 antagonists, primary screen, Fluo-8 calcium fluorescence, CHO RD-HGA16 cells | inhibition, % at 3 µM | AID 624466, 2012 | antagonist | Trace amine-associated receptor 1 (Homo sapiens), Q96RJ0 | 1.5% of 360,000 active;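 active = inhibition above a per-plate cutoff, the mean inhibition of test compounds on that plate plus 3 SD, cut at about 49% in these data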;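 note: 0% = DMSO plus EC80 beta-PEA response and 100% = DMSO alone without agonist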
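test system = CHO RD-HGA16 cells bearing hTAAR1 | replication = singlicate | controls = DMSO-only wells and EC80 β-PEA-stimulated wells | reagent = EC80 β-phenethylamine stimulus | read-out basis = percent inhibition of PEA-evoked calcium signal, max/basal emission ratio | schedule = seeding 17-24 h prior, 75-min 37 °C, 30-min RT dye loading | signal = kinetic Fluo-8 calcium fluorescence measurement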
NTR1 agonist – agonists of human NTR1, primary screen, imaging, U2OS cells, beta-arrestin-GFP, high content. activation, % at 20 µM. 0.17% of 330,000 active. NTR1-U2OS beta-arrestin-GFP spot imaging, agonist mode. AID 493036, 2011. Neurotensin receptor type 1 (Homo sapiens), P30989;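 active = activation at or above 40% of the spot to cytoplasm intensity ratio, with at least 20 cells analyzed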;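 note: 0% = DMSO without peptide and 100% = 100 nM NTR1 peptide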
Target sequence (P30989 whole entry, looked up): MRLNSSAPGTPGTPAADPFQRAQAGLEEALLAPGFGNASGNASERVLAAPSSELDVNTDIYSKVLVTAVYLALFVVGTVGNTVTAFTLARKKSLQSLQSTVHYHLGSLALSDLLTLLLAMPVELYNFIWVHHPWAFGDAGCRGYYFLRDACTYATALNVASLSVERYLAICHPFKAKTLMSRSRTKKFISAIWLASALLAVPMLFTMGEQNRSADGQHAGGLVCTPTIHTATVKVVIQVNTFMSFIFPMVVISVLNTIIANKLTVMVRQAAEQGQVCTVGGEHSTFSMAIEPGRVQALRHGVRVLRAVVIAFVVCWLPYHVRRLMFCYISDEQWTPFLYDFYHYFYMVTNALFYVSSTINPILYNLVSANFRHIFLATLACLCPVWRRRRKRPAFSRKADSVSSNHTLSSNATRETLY
CHO parental Ca – ATP-evoked calcium signal inhibitors, parental CHO, primary screen, counter-screen for OX1R antagonist project, cell-based, fluorescence, Fluo-8 calcium dye; parental CHO-K1, ATP-induced calcium, Fluo-8 fluorescence; 0.63% of 330,000 active; inhibition, % at 5.6 µM;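 active = inhibition above that plate's mean sample inhibition plus 3 SD, cut at about 26% in these data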;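 note: 0% = ATP-challenged DMSO wells and 100% = DMSO wells without ATP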
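Assay system – parental CHO cells · Reagent – ATP stimulus · Detection – intracellular calcium via Fluo-8 no-wash fluorescent dye · Evaluation – percent inhibition of ATP-evoked calcium rise, normalized to controls · Controls – ATP wells versus no-ATP DMSO wells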
OX1R Ca confirm – OX1R (HCRTR1) antagonists, confirmation, fluorescence, CHO/OX1R cells, Fluo-8 calcium, orexin A. shares compounds with OX1R antag-2. orexin A calcium Fluo-8 fluorescence. inhibition, % at 5 µM. 38% of 1,100 active. AID 492963, 2010; in the data active = inhibition above about 29%;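 note: 0% = agonist challenge alone and 100% = reference antagonist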
CHO Ca triplic – ATP-evoked calcium inhibition in parental CHO, counter-screen for OX1R antagonist project, cell-based, fluorescence, CHO-K1, triplicate; shares compounds with OX1R antag-2; ATP-induced calcium, Fluo-8 fluorescence; inhibition, % at 5.6 µM; 9.3% of 1,100 active; AID 492965, 2010;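 active = inhibition above a per-plate limit, the mean inhibition of that plate's test compounds plus 3 SD, cut at about 25% in these data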;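 note: 0% = ATP challenge with DMSO and 100% = DMSO without ATP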
Active calls of the source: *; nt = no result given. In the library only some 4% were active in any assay of this set; here they are far more common.

SMILES	TAAR1 agonist	OX1R antag-1	OX1R antag-2	TAAR1 antagonist	NTR1 agonist	CHO parental Ca	OX1R Ca confirm	CHO Ca triplic
C1=C(c2ccccc2)CCN(c2ncnc3nc[nH]c23)C1	2	50*	-16	14	-2	0	nt	nt
Nc1ncnc2c1ncn2[C@@H]1O[C@H](C(=O)N[C@@H](CCc2ccccc2)C(=O)O)[C@@H](O)[C@H]1O	1	nt	nt	-9	nt	nt	nt	nt
COCCN1CC(C(=O)NCc2ncccc2C)CCC1=O (stereo not drawn)	7	6	5	-14	1	0	nt	nt
CC(=O)NC(C)C(=O)OCC(=O)Nc1ccc(Br)cc1 (stereo not drawn)	19	11	36	-6	-1	1	2	4
COCCNC(=S)N1CCC2CC1c1cc(-c3ccc4c(c3)OCO4)ccc12 (stereo not drawn)	0	nt	nt	24	nt	nt	nt	nt
CCOC(=O)Cc1csc(NC(=O)CSc2nc(=O)[nH]c3c2CCCC3)n1	3	14	-5	8	4	-19	nt	nt
O=C(NN=Cc1ccccc1Cl)C(=O)Nc1cccc(C(F)(F)F)c1	0	nt	nt	7	nt	nt	nt	nt
O=c1c2ccccc2nc(/C=C/c2cccnc2)n1Cc1ccccc1	8	nt	nt	0	nt	nt	nt	nt
Brc1ccc(-c2ccc(/C=N/Nc3nc(N4CCOCC4)nc(N4CCOCC4)n3)o2)cc1	10	11	-18	30	14	-17	nt	nt
COc1ccc(-n2c(=S)[nH]c3cc(C(=O)Nc4ccc(C)c(F)c4)ccc3c2=O)c(OC)c1	5	44	21	13	2	15	16	15
CCCCCCCCNc1ncnc2ccccc12	nt	36	90*	nt	0	-3	16	85*
Cc1ccc(CNC(=O)c2ccc(N3CCCC3=O)cc2)cc1	5	4	-14	23	2	-9	nt	nt
C[C@@H]1CN(C(=O)OC(C)(C)C)CCN1c1ccc(N2CC[C@@H](O)C2)c(C#N)c1	6	nt	nt	-1	nt	nt	nt	nt
O=C1CC(N2CCN(S(=O)(=O)c3ccccc3F)CC2)C(=O)N1c1ccc(F)cc1F (stereo not drawn)	1	0	-10	8	-1	-12	nt	nt
Fc1ccc(CCNC(=S)Nc2ccc(F)c(Cl)c2)cc1	13	65	30	23	16	32*	nt	nt
COC(=O)C1=C(C)N(Cc2ccccc2)C(=NCc2cccc(Cl)c2)N[C@H]1c1cccc(F)c1	nt	11	61*	nt	18	21	51*	9
O=C(CCc1cn2ccccc2n1)NC1CCCc2c1cnn2-c1ccccc1F (stereo not drawn)	0	-2	-21	-24	1	-20	nt	nt
O=C1c2ccc([N+](=O)[O-])cc2S(=O)(=O)N1Cc1ccccc1	5	3	9	-4	11	-8	nt	nt
CC1=CC(C)(C)N(S(=O)(=O)c2ccc(C)cc2)c2ccc(C)cc21	6	23	40	14	1	0	-4	56*
O=C(Nc1ccc(OC(F)F)c(Cl)c1)c1cccc(OC(F)F)c1	nt	23	53*	nt	0	8	12	19
CCCCOC(=O)Cn1c(=O)n(CC(=O)OCCCC)c2ccccc21	0	31	-23	-5	1	-8	nt	nt
Cc1ccc(-c2cc(C(=O)N3CCN(c4ncccn4)CC3)c3ccccc3n2)cc1	16	13	-35	50*	6	-33	nt	nt
c1ccc(-c2cn(C[C@H]3CC[C@@H]([C@@H]4CC[C@H](Cn5cc(-c6ccccc6)nn5)O4)O3)nn2)cc1	13	36	-43	9	-1	-24	nt	nt
CC(C)(C)NC(=O)COC(=O)c1ccc(NC(=O)CC#N)cc1	7	6	27	-3	0	1	5	-5
O=C(NCc1ccccc1)[C@H]1CCCN1C(=O)[C@H]1CCCN1C(=O)c1ccc(F)cc1	2	nt	nt	-13	nt	nt	nt	nt
SMILES	TAAR1 agonist	OX1R antag-1	OX1R antag-2	TAAR1 antagonist	NTR1 agonist	CHO parental Ca	OX1R Ca confirm	CHO Ca triplic
Cc1nnc(SCC(=O)N2CCC(c3noc4ccc(F)cc34)CC2)s1	5	5	-21	-4	3	-10	nt	nt
O=C(CSc1nnc(-c2ccccc2F)o1)NC(=O)Cc1ccccc1	11	7	-10	-15	0	-18	nt	nt
Oc1ccc(-c2cnc3ccccc3n2)cc1	8	12	-8	-13	-2	-8	nt	nt
Cc1ccc(/C(O)=C2\C(=O)C(=O)N(CCCN3CCOCC3)C2c2ccccc2F)cc1 (stereo not drawn)	1	nt	nt	-19	nt	nt	nt	nt
O=C(Nc1ccc(C(=O)NCCCN2CCN(c3ccc(F)cc3)CC2)cc1)C1=CSCCO1	45*	1	28	23	3	17	44*	27*
CCOC(=O)C1CCN(C(=O)CSCc2nc(-c3ccc(OCC)cc3)oc2C)CC1	7	42	29	25	0	17	-2	16
CN1CCN(c2nc(-c3ccccc3)nc(-c3ccccc3)c2C#N)CC1	13	21	-30	7	7	-23	nt	nt
O=C(CN(Cc1ccco1)Cc1ccco1)Nc1cc(S(=O)(=O)N2CCCCC2)ccc1Cl	7	10	74*	36	6	48*	nt	nt
O=c1[nH]c(=O)n(Cc2ccc(Oc3ccccc3)cc2)cc1Br	9	15	-6	16	0	-3	nt	nt
C[C@H](CO)N1C[C@H](C)[C@@H](CN(C)C(=O)c2ccc3c(c2)OCO3)Oc2cc(/C=C/c3ccccc3)ccc2S1(=O)=O	16	nt	nt	40	nt	nt	nt	nt
O=C(CNCc1ccc(Cl)cc1)Nc1ccc(C(=O)N2CCCCC2)cc1	8	16	-28	-11	2	-24	nt	nt
O=c1[nH]ncc(NCCc2ccccc2)c1Cl	5	4	1	1	0	-4	nt	nt

Screens as filed in PubChem BioAssay.
